# Measurements taken from publication PMC2711989 (Cancer research, 2009).
# Read-outs that look alike come from different tables or passages of the source.
# Assays:
# [1] = tested on: DX3puroβ6 (αvβ6-positive) and DX3puro (αvβ6-negative) xenografts; experiment: Biodistribution in the DX3puro/DX3puroβ6 xenograft model; assay type: in vivo, mice
# Method in brief: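 Each male athymic nude mouse (nu/nu) carried both xenografts: 3 × 10^6 DX3puroβ6 (αvβ6-transduced) and 3 × 10^6 DX3puro (control) melanoma cells in serum-free DMEM, injected s.c. on opposite shoulder flanks. Studies began at a tumor diameter of ∼0.5 cm. Radiotracers (∼15 to 30 μCi) were given in saline/PBS, n = 3 per time point. Uptake was expressed as decay-corrected %ID/g, mean ± SD.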
# [2] = Biodistribution in the BxPC-3 xenograft model; assay type: in vivo, mice; conditions: male, athymic nude (nu/nu), mouse, BxPC-3 tumor, iv, total radioactivity
# Method in brief: (§1)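 Male athymic nude mice (nu/nu) received 1.5 × 10^6 BxPC-3 cells s.c. in the left shoulder region, in 1:1 serum-free DMEM/MatriGel. Studies began at a tumor diameter of ∼0.5 cm. Radiotracers (∼15 to 30 μCi) were given in saline/PBS, n = 3 per time point. Tumor and tissue radioactivity was expressed as decay-corrected %ID/g, mean ± SD. Significance was tested by two-tailed Student's t-test.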
# [3] = tested on: BxPC-3 xenograft; experiment: Biodistribution in the BxPC-3 xenograft model; assay type: in vivo, mice
# Method in brief: as §1
# [4] = tested on: BxPC-3 tumor; experiment: MicroPET imaging of the BxPC-3 xenograft model; assay type: in vivo, mice; conditions: for SUVmax in BxPC-3 tumor: mean ± SD, n = 3 animals
# [5] = tested on: DX3puroβ6 cell line; experiment: Radiotracer cell binding and internalization, DX3puroβ6 cells; assay type: cell-based, human; conditions: DX3puroβ6, 1 hour, acidic wash buffer pH 2.5, 4°C
# Method in brief: (§2)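 3.75 × 10^6 cells were incubated with 0.2 μCi radiotracer in serum-free medium, pH 7.2, over a time course or for 1 h, n = 4 per cell line per time point. Bound fraction was γ-counted as cell pellet vs supernatant. Acid wash (0.2 mol/L sodium acetate, 0.5 mol/L NaCl, pH 2.5, 4°C) then released surface activity; internalized fraction was pellet vs released activity.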
# [6] = tested on: BxPC-3 cell line; experiment: Radiotracer cell binding and internalization, BxPC-3 cells; assay type: cell-based, human; conditions: BxPC-3, 1 hour, acidic wash buffer pH 2.5, 4°C
# Method in brief: as §2
# [7] = tested on: DX3puroβ6 (αvβ6-positive) and DX3puro (αvβ6-negative) xenografts; conditions: previously seen, cited from earlier work
Compound,maximal αvβ6-positive/-negative xenograft uptake ratio [1],tissue uptake at 1 h [2],tissue uptake at 4 h [2],BxPC-3/blood ratio ([3]; 1 h),BxPC-3/muscle ratio ([3]; 1 h),BxPC-3/pancreas ratio ([3]; 1 h),BxPC-3/blood ratio ([3]; 4 h),BxPC-3/muscle ratio ([3]; 4 h),BxPC-3/pancreas ratio ([3]; 4 h),SUVmax in BxPC-3 tumor ([4]; 15min),SUVmax in BxPC-3 tumor ([4]; 1 h p.i.),SUVmax in BxPC-3 tumor ([4]; 4 h),fraction of bound radioactivity internalized [5],fraction of bound radioactivity internalized [6],uptake in αvβ6-positive DX3puroβ6 tumor ([7]; 1 h p.i.),uptake in αvβ6-positive DX3puroβ6 tumor ([7]; 4 h p.i.),detection of BxPC-3 tumors by PET ([4]; BxPC-3 xenograft bearing mice)
CC(C)C[C@H](NC(=O)[C@H](CC(=O)O)NC(=O)CNC(=O)[C@H](CCCNC(=N)N)NC(=O)[C@H](CC(C)C)NC(=O)[C@H](CC(N)=O)NC(=O)[C@@H]1CCCN1C(=O)[C@@H](NC(=O)[C@H](C)NC(=O)[C@H](CC(N)=O)NC(=O)CCOCCOCCOCCOCCOCCOCCOCCOCCOCCOCCOCCOCCOCCOCCOCCOCCOCCOCCOCCOCCOCCOCCOCCOCCOCCOCCOCCOCCNC(=O)CCOCCOCCOCCOCCOCCOCCOCCOCCOCCOCCOCCOCCOCCOCCOCCOCCOCCOCCOCCOCCOCCOCCOCCOCCOCCOCCOCCOCCNC(=O)c1ccc(F)cc1)C(C)C)C(=O)N[C@@H](CCC(N)=O)C(=O)N[C@H](C(=O)N[C@@H](CC(C)C)C(=O)N[C@@H](C)C(=O)N[C@@H](CCC(N)=O)C(=O)N[C@@H](CCCCN)C(=O)N[C@H](C(=O)N[C@@H](C)C(=O)N[C@@H](CCCNC(=N)N)C(=O)N[C@H](C(N)=O)[C@@H](C)O)C(C)C)C(C)C [[^18F]FBA-(PEG28)2-A20FMDV2],9.2 :1,1.57 ± 0.25 %ID/g,2.08 ± 0.37 %ID/g,9.0 :1,4.1 :1,5.6 :1,150 :1,4.4 :1,4.4 :1,0.99 ± 0.18,0.79 ± 0.24,0.59 ± 0.20,,,,,
"CC(C)C[C@H](NC(=O)[C@H](CC(=O)O)NC(=O)CNC(=O)[C@H](CCCNC(=N)N)NC(=O)[C@H](CC(C)C)NC(=O)[C@H](CC(N)=O)NC(=O)[C@@H]1CCCN1C(=O)[C@@H](NC(=O)[C@H](C)NC(=O)[C@H](CC(N)=O)NC(=O)c1ccc(F)cc1)C(C)C)C(=O)N[C@@H](CCC(N)=O)C(=O)N[C@H](C(=O)N[C@@H](CC(C)C)C(=O)N[C@@H](C)C(=O)N[C@@H](CCC(N)=O)C(=O)N[C@@H](CCCCN)C(=O)N[C@H](C(=O)N[C@@H](C)C(=O)N[C@@H](CCCNC(=N)N)C(=O)N[C@H](C(N)=O)[C@@H](C)O)C(C)C)C(C)C [[^18F]FBA-A20FMDV2, 4-[^18F]fluorobenzoyl A20FMDV2]",,0.69 ± 0.19 %ID/g,0.12 ± 0.03 %ID/g,3.3 :1,1.3 :1,,7.0 :1,2.5 :1,9.5 :1,0.50 ± 0.22,0.22 ± 0.11,< 0.05,less than half,less than half,0.66 ± 0.09 % ID/g,0.06 ± 0.00 % ID/g,
"O=C[C@H]([18F])[C@@H](O)[C@H](O)[C@H](O)CO [[^18F]FDG, 2-[^18F]fluoro-2-deoxy-D-glucose, reference compound]",,,,,,,,,,,0.62 ± 0.13,,,,,,failed in all animals to detect the BxPC-3 tumors
